In ChEMBL document CHEMBL1155349, “Identification of small molecule inhibitors of proline-rich tyrosine kinase 2 (Pyk2) with osteogenic activity in osteoblast cells” (Bioorg Med Chem Lett, 2009):
One block for each compound: values may come before it.

Legend:
[1] = target: Focal adhesion kinase 1 (Homo sapiens, UniProt Q05397); assay: Inhibition of human FAK by HTRF assay
[2] = target: Protein-tyrosine kinase 2-beta (Mus musculus) (UniProt Q9QVP9); assay: (§1) Inhibition of mouse Pyk2 in […] cells assessed as increase in alkaline phosphatase level; format: cell-based
Procedure, shortened: (§2)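 MC3T3 osteoblast cells were grown with increasing inhibitor concentrations for up to 3 weeks. Alkaline phosphatase, osteocalcin and calcium were measured as osteogenic markers after three weeks in culture, and ALP was also measured at additional time points. EC50 values came from the dose-response. Culture and dosing conditions followed an earlier report.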

[3] = target: T1, Protein-tyrosine kinase 2-beta (Mus musculus, UniProt Q9QVP9); assay: as §1; format: cell-based; procedure, shortened: as §2
[4] = target: Protein-tyrosine kinase 2-beta (Mus musculus) (UniProt Q9QVP9); assay: (§3) Inhibition of mouse Pyk2 in […] cells assessed as increase in osteocalcin level; format: cell-based; procedure, shortened: as §2
[5] = target: T1, Protein-tyrosine kinase 2-beta; assay: as §3; format: cell-based; procedure, shortened: as §2
[6] = target: Protein-tyrosine kinase 2-beta (Mus musculus) (UniProt Q9QVP9); assay: Inhibition of mouse Pyk2 in […] cells assessed as increase in calcium level; format: cell-based; procedure, shortened: as §2
[7] = target: T2, Protein-tyrosine kinase 2-beta (Homo sapiens, UniProt Q14289); assay: Inhibition of human Pyk2 by HTRF assay
[8] = target: T2, Protein-tyrosine kinase 2-beta; assay: Inhibition of human PyK2 Y402 autophosphorylation expressed in 293T cells by immunofluorescence assay; format: cell-based
[9] = target: Tyrosine-protein kinase JAK1 (Homo sapiens, UniProt P23458); assay: Inhibition of Jak1
[10] = target: Tyrosine-protein kinase JAK2 (Homo sapiens, UniProt O60674); assay: Inhibition of Jak2
[11] = target: T3, Tyrosine-protein kinase JAK3 (Homo sapiens, UniProt P52333); assay: Inhibition of Jak3
T3 sequence (P52333 whole entry): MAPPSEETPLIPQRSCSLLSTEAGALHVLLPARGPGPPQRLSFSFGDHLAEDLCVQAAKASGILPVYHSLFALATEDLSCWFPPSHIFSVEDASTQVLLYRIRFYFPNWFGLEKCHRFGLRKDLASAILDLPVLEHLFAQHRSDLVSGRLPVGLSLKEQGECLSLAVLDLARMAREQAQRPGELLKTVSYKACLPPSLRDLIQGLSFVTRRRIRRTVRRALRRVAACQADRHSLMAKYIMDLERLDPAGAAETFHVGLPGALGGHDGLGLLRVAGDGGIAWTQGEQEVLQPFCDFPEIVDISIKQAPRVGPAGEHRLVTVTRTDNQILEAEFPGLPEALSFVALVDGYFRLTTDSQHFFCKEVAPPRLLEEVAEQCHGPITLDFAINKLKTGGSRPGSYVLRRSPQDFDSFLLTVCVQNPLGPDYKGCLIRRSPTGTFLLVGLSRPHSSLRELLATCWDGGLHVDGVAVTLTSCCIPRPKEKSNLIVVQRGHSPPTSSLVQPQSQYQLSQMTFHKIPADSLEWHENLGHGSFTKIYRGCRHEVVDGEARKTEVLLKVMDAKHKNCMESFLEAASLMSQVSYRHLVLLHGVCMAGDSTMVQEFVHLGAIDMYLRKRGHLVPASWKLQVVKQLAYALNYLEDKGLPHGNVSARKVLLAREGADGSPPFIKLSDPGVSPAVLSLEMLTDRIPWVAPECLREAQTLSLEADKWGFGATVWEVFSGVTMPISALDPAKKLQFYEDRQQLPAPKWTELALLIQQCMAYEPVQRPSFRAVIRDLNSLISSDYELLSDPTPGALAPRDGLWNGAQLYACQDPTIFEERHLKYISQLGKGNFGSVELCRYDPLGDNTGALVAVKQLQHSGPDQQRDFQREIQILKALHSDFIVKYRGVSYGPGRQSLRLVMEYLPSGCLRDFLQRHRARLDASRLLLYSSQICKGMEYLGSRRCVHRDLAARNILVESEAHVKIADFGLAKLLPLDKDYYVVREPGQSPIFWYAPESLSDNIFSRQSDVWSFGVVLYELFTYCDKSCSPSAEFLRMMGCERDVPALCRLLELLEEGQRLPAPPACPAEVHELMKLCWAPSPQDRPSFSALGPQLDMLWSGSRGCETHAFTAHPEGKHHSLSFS

[12] = target: T4, Eukaryotic translation initiation factor 2-alpha kinase 3 (Homo sapiens, UniProt Q9NZJ5); assay: Inhibition of PEK
T4 sequence (Q9NZJ5 whole entry): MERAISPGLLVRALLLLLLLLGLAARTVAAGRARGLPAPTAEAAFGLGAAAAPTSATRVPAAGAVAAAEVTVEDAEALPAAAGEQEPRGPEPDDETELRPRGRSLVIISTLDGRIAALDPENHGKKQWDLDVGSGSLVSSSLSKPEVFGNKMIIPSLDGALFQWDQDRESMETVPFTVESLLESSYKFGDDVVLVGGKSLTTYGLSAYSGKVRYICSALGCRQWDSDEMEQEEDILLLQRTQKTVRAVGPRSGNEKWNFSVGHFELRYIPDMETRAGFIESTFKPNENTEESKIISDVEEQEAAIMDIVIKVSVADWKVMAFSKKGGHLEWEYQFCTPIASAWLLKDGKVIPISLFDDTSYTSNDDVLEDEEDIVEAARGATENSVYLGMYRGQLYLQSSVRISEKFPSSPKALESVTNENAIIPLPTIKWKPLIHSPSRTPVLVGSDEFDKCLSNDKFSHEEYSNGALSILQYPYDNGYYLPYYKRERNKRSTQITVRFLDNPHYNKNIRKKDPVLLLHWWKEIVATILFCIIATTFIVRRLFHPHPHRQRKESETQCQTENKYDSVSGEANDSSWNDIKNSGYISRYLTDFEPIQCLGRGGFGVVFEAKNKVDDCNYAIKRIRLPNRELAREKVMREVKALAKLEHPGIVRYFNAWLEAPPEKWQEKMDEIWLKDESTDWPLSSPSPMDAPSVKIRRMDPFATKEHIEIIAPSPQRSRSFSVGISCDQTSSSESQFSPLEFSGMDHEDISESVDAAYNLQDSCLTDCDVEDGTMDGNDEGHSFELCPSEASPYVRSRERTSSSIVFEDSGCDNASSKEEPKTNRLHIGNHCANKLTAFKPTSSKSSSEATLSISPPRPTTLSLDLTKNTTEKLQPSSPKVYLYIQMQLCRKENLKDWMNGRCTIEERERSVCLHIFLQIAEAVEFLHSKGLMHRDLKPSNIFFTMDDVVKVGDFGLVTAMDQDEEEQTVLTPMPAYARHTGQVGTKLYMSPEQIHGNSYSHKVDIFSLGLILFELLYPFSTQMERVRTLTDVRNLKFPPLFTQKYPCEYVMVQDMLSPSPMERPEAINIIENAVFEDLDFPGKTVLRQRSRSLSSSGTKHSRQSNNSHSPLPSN

[13] = target: Non-receptor tyrosine-protein kinase TYK2 (Homo sapiens, UniProt P29597); assay: Inhibition of TYK2
[14] = target: Interferon-induced, double-stranded RNA-activated protein kinase (Homo sapiens, UniProt P19525); assay: Inhibition of PKR
[15] = Inhibition of Aurora 2

Chain of Focal adhesion kinase 1 (Q05397 whole entry): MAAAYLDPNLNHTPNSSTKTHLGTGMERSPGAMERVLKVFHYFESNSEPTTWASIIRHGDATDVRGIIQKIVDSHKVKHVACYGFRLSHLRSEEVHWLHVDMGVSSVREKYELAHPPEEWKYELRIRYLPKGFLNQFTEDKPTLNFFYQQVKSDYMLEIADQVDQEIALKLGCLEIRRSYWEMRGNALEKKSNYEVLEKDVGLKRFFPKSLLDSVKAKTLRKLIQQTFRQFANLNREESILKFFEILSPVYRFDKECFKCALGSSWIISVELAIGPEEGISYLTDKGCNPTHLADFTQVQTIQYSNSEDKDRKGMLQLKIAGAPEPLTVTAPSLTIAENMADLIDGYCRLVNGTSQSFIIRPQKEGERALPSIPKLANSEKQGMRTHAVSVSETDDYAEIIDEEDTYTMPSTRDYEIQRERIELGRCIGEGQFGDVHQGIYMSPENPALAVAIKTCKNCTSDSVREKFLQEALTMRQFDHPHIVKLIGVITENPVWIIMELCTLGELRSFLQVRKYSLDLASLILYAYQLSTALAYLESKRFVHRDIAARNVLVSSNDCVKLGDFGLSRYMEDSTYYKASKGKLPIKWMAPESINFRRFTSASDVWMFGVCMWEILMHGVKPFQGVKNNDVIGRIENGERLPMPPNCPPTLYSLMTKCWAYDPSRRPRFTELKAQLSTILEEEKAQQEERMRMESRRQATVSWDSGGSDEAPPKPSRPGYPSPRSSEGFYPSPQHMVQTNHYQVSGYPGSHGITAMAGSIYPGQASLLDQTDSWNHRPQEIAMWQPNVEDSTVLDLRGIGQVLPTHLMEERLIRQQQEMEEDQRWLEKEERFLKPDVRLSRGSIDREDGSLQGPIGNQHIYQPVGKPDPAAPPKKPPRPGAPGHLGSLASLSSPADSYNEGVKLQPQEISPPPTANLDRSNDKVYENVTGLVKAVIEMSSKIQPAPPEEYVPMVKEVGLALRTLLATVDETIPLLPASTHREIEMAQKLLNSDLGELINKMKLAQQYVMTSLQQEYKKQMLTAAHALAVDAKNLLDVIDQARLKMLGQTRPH
Chain of Protein-tyrosine kinase 2-beta (Mus musculus) (Q9QVP9 whole entry, looked up): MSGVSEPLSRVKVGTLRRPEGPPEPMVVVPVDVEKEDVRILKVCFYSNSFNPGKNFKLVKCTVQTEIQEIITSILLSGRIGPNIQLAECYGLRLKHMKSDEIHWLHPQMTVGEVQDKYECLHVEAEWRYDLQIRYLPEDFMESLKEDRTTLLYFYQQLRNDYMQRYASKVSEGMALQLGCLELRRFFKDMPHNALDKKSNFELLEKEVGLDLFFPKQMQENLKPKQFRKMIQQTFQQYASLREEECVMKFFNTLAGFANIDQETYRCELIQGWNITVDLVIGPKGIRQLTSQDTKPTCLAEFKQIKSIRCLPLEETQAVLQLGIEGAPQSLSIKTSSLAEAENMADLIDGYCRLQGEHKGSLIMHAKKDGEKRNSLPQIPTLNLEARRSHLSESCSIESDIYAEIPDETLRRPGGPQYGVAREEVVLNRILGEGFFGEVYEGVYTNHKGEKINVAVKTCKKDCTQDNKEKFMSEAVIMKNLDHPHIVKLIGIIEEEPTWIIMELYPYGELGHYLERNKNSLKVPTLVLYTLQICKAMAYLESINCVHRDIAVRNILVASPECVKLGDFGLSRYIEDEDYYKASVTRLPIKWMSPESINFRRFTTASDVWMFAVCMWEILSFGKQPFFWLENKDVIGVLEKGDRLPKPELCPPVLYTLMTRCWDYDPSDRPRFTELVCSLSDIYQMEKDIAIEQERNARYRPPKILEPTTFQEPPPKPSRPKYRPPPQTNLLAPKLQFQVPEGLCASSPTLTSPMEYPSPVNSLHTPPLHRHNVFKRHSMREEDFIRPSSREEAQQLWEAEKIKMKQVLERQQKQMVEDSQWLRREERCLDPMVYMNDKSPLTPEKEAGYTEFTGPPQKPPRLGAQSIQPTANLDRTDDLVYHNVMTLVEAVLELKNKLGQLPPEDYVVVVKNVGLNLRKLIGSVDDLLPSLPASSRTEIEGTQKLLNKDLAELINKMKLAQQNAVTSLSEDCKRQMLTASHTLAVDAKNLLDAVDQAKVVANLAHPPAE
T1 sequence (Q9QVP9 whole entry): as the sequence (Q9QVP9 whole entry, looked up) above
T2 sequence (Q14289 whole entry): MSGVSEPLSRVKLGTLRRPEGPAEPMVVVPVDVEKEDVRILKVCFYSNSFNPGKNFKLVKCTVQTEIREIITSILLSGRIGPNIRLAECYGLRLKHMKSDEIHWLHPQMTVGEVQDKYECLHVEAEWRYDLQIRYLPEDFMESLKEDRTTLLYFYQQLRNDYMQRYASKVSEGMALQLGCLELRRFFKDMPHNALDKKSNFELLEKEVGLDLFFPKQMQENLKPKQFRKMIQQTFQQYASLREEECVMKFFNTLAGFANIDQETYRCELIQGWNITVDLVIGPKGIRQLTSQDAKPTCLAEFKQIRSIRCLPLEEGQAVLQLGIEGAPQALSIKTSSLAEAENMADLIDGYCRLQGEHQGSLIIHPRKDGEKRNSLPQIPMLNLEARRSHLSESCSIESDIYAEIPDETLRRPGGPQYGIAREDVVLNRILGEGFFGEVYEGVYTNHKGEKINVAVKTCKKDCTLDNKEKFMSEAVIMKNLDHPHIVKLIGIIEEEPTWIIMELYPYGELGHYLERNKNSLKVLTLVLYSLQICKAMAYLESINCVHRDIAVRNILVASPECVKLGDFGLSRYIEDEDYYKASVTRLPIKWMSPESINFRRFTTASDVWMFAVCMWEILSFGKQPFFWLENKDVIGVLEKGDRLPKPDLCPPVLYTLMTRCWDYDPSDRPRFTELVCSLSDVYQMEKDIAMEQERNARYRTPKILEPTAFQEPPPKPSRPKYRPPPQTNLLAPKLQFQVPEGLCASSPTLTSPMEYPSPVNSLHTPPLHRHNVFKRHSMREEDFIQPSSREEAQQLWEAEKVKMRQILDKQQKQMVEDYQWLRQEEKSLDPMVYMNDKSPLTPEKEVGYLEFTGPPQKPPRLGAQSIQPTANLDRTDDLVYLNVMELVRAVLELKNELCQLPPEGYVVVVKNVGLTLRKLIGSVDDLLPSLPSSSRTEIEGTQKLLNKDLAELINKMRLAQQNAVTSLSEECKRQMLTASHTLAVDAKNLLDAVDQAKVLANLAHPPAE
Chain of Tyrosine-protein kinase JAK1 (P23458 whole entry): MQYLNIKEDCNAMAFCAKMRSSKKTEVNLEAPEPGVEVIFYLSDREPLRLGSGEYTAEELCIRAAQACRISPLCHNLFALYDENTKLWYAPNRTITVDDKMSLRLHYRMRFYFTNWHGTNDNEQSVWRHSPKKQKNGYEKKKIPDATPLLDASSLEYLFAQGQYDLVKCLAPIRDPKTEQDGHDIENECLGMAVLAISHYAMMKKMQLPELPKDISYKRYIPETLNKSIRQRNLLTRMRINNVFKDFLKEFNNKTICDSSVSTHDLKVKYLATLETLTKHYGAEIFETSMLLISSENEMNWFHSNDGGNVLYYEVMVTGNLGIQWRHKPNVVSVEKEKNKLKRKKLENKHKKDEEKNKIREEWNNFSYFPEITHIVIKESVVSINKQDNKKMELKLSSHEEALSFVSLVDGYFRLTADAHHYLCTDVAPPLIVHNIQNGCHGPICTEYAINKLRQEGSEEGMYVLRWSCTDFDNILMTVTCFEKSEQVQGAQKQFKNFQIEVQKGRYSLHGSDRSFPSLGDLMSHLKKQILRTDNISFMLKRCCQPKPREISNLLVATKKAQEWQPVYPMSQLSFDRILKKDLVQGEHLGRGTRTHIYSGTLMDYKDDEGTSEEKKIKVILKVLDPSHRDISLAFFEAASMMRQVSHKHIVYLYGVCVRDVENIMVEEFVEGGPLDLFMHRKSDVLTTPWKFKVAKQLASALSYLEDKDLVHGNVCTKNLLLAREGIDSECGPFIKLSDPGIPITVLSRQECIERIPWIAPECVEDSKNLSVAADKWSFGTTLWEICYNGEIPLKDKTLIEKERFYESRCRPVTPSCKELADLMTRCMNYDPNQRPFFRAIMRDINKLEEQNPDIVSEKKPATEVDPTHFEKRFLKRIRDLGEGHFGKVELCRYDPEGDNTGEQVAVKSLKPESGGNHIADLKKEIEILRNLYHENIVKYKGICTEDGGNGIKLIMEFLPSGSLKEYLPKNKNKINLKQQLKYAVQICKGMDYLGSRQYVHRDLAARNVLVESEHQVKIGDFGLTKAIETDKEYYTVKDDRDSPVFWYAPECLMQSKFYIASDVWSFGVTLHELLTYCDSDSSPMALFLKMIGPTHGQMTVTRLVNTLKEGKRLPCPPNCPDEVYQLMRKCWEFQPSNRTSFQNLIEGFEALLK
Chain of Interferon-induced, double-stranded RNA-activated protein kinase (P19525 whole entry): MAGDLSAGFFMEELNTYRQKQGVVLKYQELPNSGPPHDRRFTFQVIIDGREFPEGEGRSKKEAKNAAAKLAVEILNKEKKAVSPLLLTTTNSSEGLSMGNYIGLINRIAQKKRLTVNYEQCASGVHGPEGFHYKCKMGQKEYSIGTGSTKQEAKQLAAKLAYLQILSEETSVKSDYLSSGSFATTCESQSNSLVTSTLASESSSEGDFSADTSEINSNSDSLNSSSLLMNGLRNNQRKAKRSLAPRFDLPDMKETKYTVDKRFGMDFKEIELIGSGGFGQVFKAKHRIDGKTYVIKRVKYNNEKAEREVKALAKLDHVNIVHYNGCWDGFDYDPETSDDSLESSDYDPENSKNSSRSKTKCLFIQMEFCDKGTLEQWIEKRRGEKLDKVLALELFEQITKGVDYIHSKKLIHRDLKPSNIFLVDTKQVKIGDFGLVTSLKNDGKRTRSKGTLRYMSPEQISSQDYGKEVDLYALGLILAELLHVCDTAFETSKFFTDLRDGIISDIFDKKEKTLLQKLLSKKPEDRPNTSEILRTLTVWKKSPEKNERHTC

- IC50 [1]: > 125000 nM
Compound: COc1ccc2c(Oc3ccc(NC(=O)c4cc(-c5cccnc5)cn(-c5ccccc5)c4=O)nc3)ccnc2c1

- IC50 [1]: > 125000 nM
- Activity [2]: Dose-dependent effect
- EC50 [3]: 10 nM
- Activity [4]: Dose-dependent effect
- EC50 [5]: 10 nM
- Activity [6]: Dose-dependent effect
Compound: COc1cc2nccc(Oc3ccc(NC(=O)c4cc(-c5cccs5)cn(-c5ccccc5)c4=O)nc3)c2cc1OC

- IC50 [1]: > 125000 nM
Compound: COc1cc2nccc(Oc3ccc(NC(=O)c4cc(-c5cccnc5)cn(-c5ccccc5)c4=O)nc3)c2cc1OC

Further lines, the compound ahead of its results:

Compound: COc1cc2nccc(Oc3ccc(NC(=O)c4c(N(C)C)ccn(-c5ccccc5)c4=O)nc3)c2cc1OC
- IC50 [1]: > 125000 nM

Compound: COc1ccc2c(Oc3ccc(NC(=O)c4cc(-c5cnccn5)cn(-c5ccccc5)c4=O)nc3)ccnc2c1
- IC50 [1]: > 125000 nM

Compound: COCCNc1ccn(-c2ccccc2)c(=O)c1C(=O)Nc1ccc(Oc2ccnc3cc(OC)ccc23)cn1
- IC50 [1]: > 125000 nM

Compound: CNc1ccn(Cc2ccccc2)c(=O)c1C(=O)Nc1ccc(Oc2ccnc3cc(OC)c(OC)cc23)cn1
- IC50 [1]: > 125000 nM

Compound: COc1cc2nccc(Oc3ccc(NC(=O)c4c(N5CCN(C)CC5)ccn(-c5ccccc5)c4=O)nc3)c2cc1OC
- IC50 [1]: > 125000 nM

Compound: CNc1ccn(-c2ccccc2)c(=O)c1C(=O)Nc1ccc(Oc2ccnc3cc(OC)c(OC)cc23)cn1
- IC50 [7]: 35 nM
- IC50 [1]: 17000 nM
- IC50 [8]: 110 nM
- Activity [2]: Dose-dependent effect
- EC50 [3]: 10 nM
- Activity [4]: Dose-dependent effect
- EC50 [5]: 10 nM
- Activity [6]: Dose-dependent effect
- IC50 [9]: > 1000 nM
- IC50 [10]: > 1000 nM
- IC50 [11]: > 1000 nM
- IC50 [12]: > 1000 nM
- IC50 [13]: > 1000 nM
- IC50 [14]: > 1000 nM
- IC50 [15]: > 1000 nM
